ChEMBL document CHEMBL3862041, “Discovery of Novel Bruton's Tyrosine Kinase (BTK) Inhibitors Bearing a N,9-Diphenyl-9H-purin-2-amine Scaffold” (ACS Med Chem Lett, 2016)

How the values were obtained:
[1] = Antiproliferative activity against human Ramos cells after 48 hrs by CCK-8 assay; assay type: functional, cell-based
Procedure, shortened: (§1)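 Dose-response curves run at five concentrations in Ramos and Raji B-cell leukemia lines, with viability read by the CCK-8 method. IC50 is the concentration in micromolar that inhibits cell growth by 50%, taken from these curves.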

[2] = biological target: T1, Tyrosine-protein kinase JAK3 (Homo sapiens, UniProt P52333); test: Inhibition of JAK3 (unknown origin)
T1 sequence (P52333 whole entry): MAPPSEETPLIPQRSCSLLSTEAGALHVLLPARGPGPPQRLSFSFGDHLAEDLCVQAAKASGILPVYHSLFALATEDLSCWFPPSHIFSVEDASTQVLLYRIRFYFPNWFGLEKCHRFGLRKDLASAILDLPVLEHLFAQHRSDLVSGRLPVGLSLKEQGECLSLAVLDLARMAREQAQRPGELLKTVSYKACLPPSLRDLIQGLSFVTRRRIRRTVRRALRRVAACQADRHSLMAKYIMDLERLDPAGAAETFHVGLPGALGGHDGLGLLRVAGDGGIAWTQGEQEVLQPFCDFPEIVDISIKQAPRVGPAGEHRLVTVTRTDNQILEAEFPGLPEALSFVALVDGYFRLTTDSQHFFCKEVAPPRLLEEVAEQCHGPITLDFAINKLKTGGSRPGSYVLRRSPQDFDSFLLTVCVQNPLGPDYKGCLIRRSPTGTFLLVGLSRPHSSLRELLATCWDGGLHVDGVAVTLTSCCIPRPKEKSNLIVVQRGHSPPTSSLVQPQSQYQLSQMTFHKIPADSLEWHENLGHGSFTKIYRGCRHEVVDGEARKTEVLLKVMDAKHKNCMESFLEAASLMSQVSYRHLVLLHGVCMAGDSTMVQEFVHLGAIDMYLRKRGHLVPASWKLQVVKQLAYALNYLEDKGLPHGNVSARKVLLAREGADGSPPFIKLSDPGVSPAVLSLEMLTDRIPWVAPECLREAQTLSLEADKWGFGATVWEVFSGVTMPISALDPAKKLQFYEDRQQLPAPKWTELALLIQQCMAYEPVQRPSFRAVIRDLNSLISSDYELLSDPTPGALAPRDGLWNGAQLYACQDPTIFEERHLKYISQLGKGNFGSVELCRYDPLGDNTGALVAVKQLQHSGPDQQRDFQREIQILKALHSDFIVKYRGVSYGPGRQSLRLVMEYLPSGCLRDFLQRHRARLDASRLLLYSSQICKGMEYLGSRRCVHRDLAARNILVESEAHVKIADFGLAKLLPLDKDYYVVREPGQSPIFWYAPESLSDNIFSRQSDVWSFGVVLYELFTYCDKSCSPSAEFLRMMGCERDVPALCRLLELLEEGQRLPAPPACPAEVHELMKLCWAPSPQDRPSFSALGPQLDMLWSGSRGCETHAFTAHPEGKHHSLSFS

[3] = biological target: Tyrosine-protein kinase BTK (Homo sapiens, UniProt Q06187); test: Inhibition of recombinant human N-terminal His-tagged BTK expressed in baculovirus infected sf9 cells using poly(4:1 Glu,Tyr) as substrate by ADP-Glo kinase assay
[4] = Antiproliferative activity against human Raji cells after 48 hrs by CCK-8 assay; assay type: functional, cell-based; procedure, shortened: as §1
[5] = Cell cycle arrest in human Ramos cells assessed as accumulation at G0/G1 phase at 10 uM by propidium iodide staining based flow cytometry (reference value: 56.19%); assay type: functional
Procedure, shortened: (§2)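 Ramos cells treated, then cell-cycle phase distribution (G0/G1, S, G2/M) measured by flow cytometry. Three separate experiments, expressed as mean±standard deviation.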

[6] = Cell cycle arrest in human Ramos cells assessed as accumulation at S phase at 10 uM by propidium iodide staining based flow cytometry (reference value: 42.23%); assay type: functional; procedure, shortened: as §2
Ramos [7] = test: Induction of apoptosis in human Ramos cells assessed as early apoptotic cells at 10 uM after 48 hrs by annexin V/FITC propidium iodide staining based flow cytometry relative to control; assay type: functional
Procedure, shortened: (§3)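 Ramos cells exposed for 48 h to the indicated compound concentrations. Cells then stained with annexin V/FITC and analysed by flow cytometry for apoptosis.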

Ramos [8] = test: Induction of apoptosis in human Ramos cells assessed as necrotic cells at 10 uM after 48 hrs by annexin V/FITC propidium iodide staining based flow cytometry relative to control; assay type: functional; procedure, shortened: as §3
Ramos [9] = test: Induction of apoptosis in human Ramos cells assessed as viable cells at 10 uM after 48 hrs by annexin V-FITC/propidium iodide staining based flow cytometry relative to control; assay type: functional; details: for viability at 10 µM: Homo sapiens, Ramos, 48 h, read-out: Activity; procedure, shortened: as §3
[10] = Cell cycle arrest in human Ramos cells assessed as accumulation at G2/M phase at 10 uM by propidium iodide staining based flow cytometry (reference value: 1.58%); assay type: functional; procedure, shortened: as §2
Ramos [11] = test: Induction of apoptosis in human Ramos cells assessed as late apoptotic cells at 10 uM after 48 hrs by annexin V/FITC propidium iodide staining based flow cytometry relative to control; assay type: functional; procedure, shortened: as §3

Sequence of Tyrosine-protein kinase BTK (Q06187 whole entry): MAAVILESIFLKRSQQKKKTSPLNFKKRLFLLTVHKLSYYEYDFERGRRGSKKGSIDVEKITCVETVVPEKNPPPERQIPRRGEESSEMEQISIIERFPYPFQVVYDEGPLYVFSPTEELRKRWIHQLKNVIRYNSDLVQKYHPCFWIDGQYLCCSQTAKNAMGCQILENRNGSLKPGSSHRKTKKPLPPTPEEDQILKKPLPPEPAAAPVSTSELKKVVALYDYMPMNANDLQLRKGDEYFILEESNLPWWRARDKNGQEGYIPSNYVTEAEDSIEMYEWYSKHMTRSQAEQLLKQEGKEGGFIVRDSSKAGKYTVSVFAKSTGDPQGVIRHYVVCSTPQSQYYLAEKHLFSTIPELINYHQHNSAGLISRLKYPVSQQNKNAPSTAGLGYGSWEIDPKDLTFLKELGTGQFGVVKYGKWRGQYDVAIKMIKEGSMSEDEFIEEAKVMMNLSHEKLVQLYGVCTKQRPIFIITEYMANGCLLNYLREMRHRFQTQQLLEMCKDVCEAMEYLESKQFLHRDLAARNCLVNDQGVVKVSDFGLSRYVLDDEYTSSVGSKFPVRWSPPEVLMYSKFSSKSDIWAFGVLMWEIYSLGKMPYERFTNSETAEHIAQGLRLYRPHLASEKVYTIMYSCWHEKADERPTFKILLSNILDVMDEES

Question: For `C=CC(=O)Nc1cccc(-n2cnc3cnc(Nc4ccc(N5CCN(CC)CC5)cc4)nc32)c1`, which IC50 [1] is on record?
Answer: The IC50 was 12.1 µM.

Question: What about the IC50 [2] of the same compound?
Answer: Its IC50 is 0.0675 µM.

Question: What about the IC50 [3] of the same compound?
Answer: The IC50 was 0.0005 µM.

Question: And the IC50 [4]?
Answer: The IC50 was 19.5 µM.

Question: What does the source list for `C=CC(=O)Nc1cccc(-n2cnc3cnc(Nc4ccc(N5CCN(S(C)(=O)=O)C(C)C5)cc4)nc32)c1` (stereo unspecified)?
Answer: IC50 [1]: > 40 µM; IC50 [2]: 0.0831 µM; IC50 [3]: 0.0132 µM; IC50 [4]: 31.7 µM

Question: Which results are given for `C=CC(=O)N1CCC[C@@H](n2nc(-c3ccc(Oc4ccccc4)cc3)c3c(N)ncnc32)C1` [IBRUTINIB]?
Answer: Activity [5]: 46.4%; Activity [6]: 53.5%; Activity (Ramos [7]): 37%; IC50 [1]: 8.11 µM; Activity (Ramos [8]): 0.1%; Activity (Ramos [9]): 62%; Activity [10]: 0.15%; IC50 [4]: 15.2 µM

Question: With `C=CC(=O)Nc1cccc(-n2cnc3cnc(Nc4ccc(OCCCN5CCOCC5)cc4)nc32)c1` as the compound, how does the Activity [5] read?
Answer: The Activity was 41%.

Question: And the Activity [6]?
Answer: The Activity was 52.4%.

Question: What about the Activity (Ramos [7]) of the same compound?
Answer: The Activity was 41.9%.

Question: What about the Activity (Ramos [11]) of the same compound?
Answer: The Activity was 10.9%.

Question: What about the IC50 [1] of the same compound?
Answer: Its IC50 is 7.75 µM.

Question: And the Activity (Ramos [8])?
Answer: The Activity was 2.2%.

Question: What about the IC50 [2] of the same compound?
Answer: Its IC50 is 0.0726 µM.

Question: And the IC50 [3]?
Answer: Its IC50 is 0.0004 µM.

Question: What about the viability at 10 µM (Ramos [9]) of the same compound?
Answer: The viability at 10 µM was 44.9%.

Question: What about the Activity [10] of the same compound?
Answer: Its Activity is 6.61%.

Question: And the IC50 [4]?
Answer: Its IC50 is 12.6 µM.

Question: Which results are given for `C=CC(=O)Nc1cccc(-n2cnc3cnc(Nc4ccc(N5CCN(CC)CC5)cc4OC)nc32)c1`?
Answer: IC50 [1]: > 40 µM; IC50 [2]: > 0.1 µM; IC50 [3]: > 0.1 µM; IC50 [4]: > 40 µM

Question: Which IC50 [1] does the source give for `C=CC(=O)Nc1cccc(-n2cnc3cnc(Nc4ccc(N5CCOCC5)cc4)nc32)c1` here?
Answer: Its IC50 is 11.3 µM.

Question: What about the IC50 [2] of the same compound?
Answer: Its IC50 is over 0.1 µM.

Question: What about the IC50 [3] of the same compound?
Answer: The IC50 was 0.0151 µM.

Question: What about the IC50 [4] of the same compound?
Answer: The IC50 was 11.8 µM.

Question: Which IC50 [1] does the source give for `C=CC(=O)Nc1cccc(-n2cnc3cnc(Nc4ccc(N5CCN(C(C)=O)C(C)C5)cc4)nc32)c1` (stereo unspecified) here?
Answer: Its IC50 is over 40 µM.

Question: And the IC50 [2]?
Answer: Its IC50 is 0.0612 µM.

Question: What about the IC50 [3] of the same compound?
Answer: Its IC50 is 0.0005 µM.

Question: And the IC50 [4]?
Answer: Its IC50 is 24.2 µM.

Question: Which IC50 [1] does the source give for `C=CC(=O)Nc1cccc(-n2cnc3cnc(Nc4ccc(N5CCN(C)CC5)cc4OC)nc32)c1` here?
Answer: Its IC50 is 13.2 µM.

Question: What about the IC50 [2] of the same compound?
Answer: Its IC50 is over 0.1 µM.

Question: And the IC50 [3]?
Answer: The IC50 was over 0.1 µM.

Question: What about the IC50 [4] of the same compound?
Answer: The IC50 was 13.7 µM.

Question: For `C=CC(=O)Nc1cccc(-n2cnc3cnc(Nc4ccc(OC)cc4)nc32)c1`, which IC50 [1] is on record?
Answer: The IC50 was over 40 µM.

Question: And the IC50 [2]?
Answer: The IC50 was 0.0672 µM.

Question: What about the IC50 [3] of the same compound?
Answer: Its IC50 is 0.0971 µM.

Question: And the IC50 [4]?
Answer: The IC50 was 31.2 µM.

Question: With `C=CC(=O)Nc1cccc(-n2cnc3cnc(Nc4ccc(N5CCN(S(C)(=O)=O)CC5)cc4)nc32)c1` as the compound, how does the IC50 [1] read?
Answer: Its IC50 is over 40 µM.

Question: And the IC50 [2]?
Answer: The IC50 was 0.0701 µM.

Question: What about the IC50 [3] of the same compound?
Answer: Its IC50 is 0.0171 µM.

Question: And the IC50 [4]?
Answer: Its IC50 is over 40 µM.

Question: With `C=CC(=O)Nc1cccc(Nc2nc(Nc3ccc(OCCOC)cc3)ncc2F)c1` [SPEBRUTINIB] as the compound, how does the Activity [5] read?
Answer: The Activity was 31%.

Question: What about the Activity [6] of the same compound?
Answer: The Activity was 47.9%.

Question: And the Activity (Ramos [7])?
Answer: Its Activity is 21.1%.

Question: What about the Activity (Ramos [11]) of the same compound?
Answer: The Activity was 20.4%.

Question: And the IC50 [1]?
Answer: The IC50 was 15.1 µM.

Question: What about the Activity (Ramos [8]) of the same compound?
Answer: Its Activity is 4.3%.

Question: And the viability at 10 µM (Ramos [9])?
Answer: The viability at 10 µM was 54.2%.

Question: And the Activity [10]?
Answer: Its Activity is 20.9%.

Question: What about the IC50 [4] of the same compound?
Answer: Its IC50 is 25.3 µM.

Question: With `C=CC(=O)Nc1cccc(-n2c(=O)[nH]c3cnc(Nc4ccc(N5CCOCC5)cc4OC)nc32)c1` as the compound, how does the IC50 [1] read?
Answer: Its IC50 is 39.1 µM.

Question: What about the IC50 [2] of the same compound?
Answer: Its IC50 is over 0.1 µM.

Question: What about the IC50 [3] of the same compound?
Answer: Its IC50 is over 0.1 µM.

Question: What about the IC50 [4] of the same compound?
Answer: The IC50 was over 40 µM.

Question: Which results are given for `C=CC(=O)Nc1cccc(-n2cnc3cnc(Nc4ccc(N5CCN(S(C)(=O)=O)CC5)cc4OC)nc32)c1`?
Answer: IC50 [1]: 38.6 µM; IC50 [2]: > 0.1 µM; IC50 [3]: > 0.1 µM; IC50 [4]: 21.9 µM

Question: For `C=CC(=O)Nc1cccc(-n2cnc3cnc(Nc4ccc(N5CCN(C)CC5)cc4)nc32)c1`, which IC50 [1] is on record?
Answer: Its IC50 is 8.22 µM.

Question: What about the IC50 [2] of the same compound?
Answer: Its IC50 is 0.0671 µM.

Question: What about the IC50 [3] of the same compound?
Answer: Its IC50 is 0.0102 µM.

Question: And the IC50 [4]?
Answer: Its IC50 is 7.55 µM.

Question: For `C=CC(=O)Nc1cccc(-n2c(=O)[nH]c3cnc(Nc4ccc(N5CCN(CC)CC5)cc4)nc32)c1`, which IC50 [1] is on record?
Answer: Its IC50 is 35.2 µM.

Question: And the IC50 [2]?
Answer: The IC50 was over 0.1 µM.

Question: What about the IC50 [3] of the same compound?
Answer: Its IC50 is over 0.1 µM.

Question: And the IC50 [4]?
Answer: The IC50 was 11.9 µM.
